Screening results: PubChem, several laboratories
The list is not random: actives were taken first. Their share in the collection is about 3.5%.
Apaf1 inhib: inhibitors of human Apaf-1 apoptosome. reconstituted apoptosome caspase-3 activity, DEVD-Rh110 fluorescence. inhibition, % at 20 µM. O14727. AID 489030. 0.71% of 330,000 active; active means inhibition of at least 40% at 20 µM
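Material: reconstituted apoptosome with Apaf-1, cytochrome c, caspase-9, procaspase-3, dATP; medium: pH 7.5 Hepes buffer with CHAPS, BSA, DTT; also added: cytochrome c and DEVD-Rh110 substrate; timing: 30 min plus 50 min, RT; signal: Rh110 fluorescence intensity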
PAFAH1B2 FP inh: inhibitors of human PAFAH1B2; P68402; inhibition, % at 3.39 µM; recombinant PAFAH1B2, FP-rhodamine activity probe, fluorescence polarization; 1.2% of 340,000 active;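 active means inhibition above the mean of all tested compounds plus 3 SD, cut at about 24% in these data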
PAFAH2 inh: PAFAH2 (human) inhibition; recombinant PAFAH2, FP-rhodamine activity probe, fluorescence polarization; Q99487; 0.99% of 340,000 active; inhibition, % at 3.39 µM;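 active means inhibition above the mean over all tested compounds plus 3 SD, cut at about 30% in these data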;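 further: inhibitors block probe labeling of enzyme so polarization drops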
PREPL inh: inhibitors of human prolyl oligopeptidase-like enzyme PREPL. 0.68% of 320,000 active. Q4J6C6. recombinant PREPL, fluorescence polarization activity-based probe. inhibition, % at 5.96 µM; in the data active means inhibition above about 43%
pPAFAH inh: inhibitors of human plasma PAF acetylhydrolase (pPAFAH); Q13093; recombinant pPAFAH, FP-rhodamine probe fluorescence polarization; inhibition, % at 3.39 µM; 1.5% of 330,000 active; AID 463082;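 active means inhibition above the mean inhibition across the screen plus 3 SD, cut at about 25% in these data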;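 further: inhibitors block binding of the rhodamine activity-based probe so polarization drops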
PAFAH1B3 inh: inhibitors of human PAFAH1B3. AID 492972. 0.28% of 340,000 active. inhibition, % at 3.39 µM. Q15102. recombinant PAFAH1B3, FP-rhodamine probe, fluorescence polarization;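 active means inhibition above the screen-wide average of all tested compounds plus 3 SD, cut at about 25% in these data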
Large screens that a line does not name were inactive.

Cc1nc(CS(=O)(=O)c2ccc(Cl)cc2)sc1C(=O)O	PAFAH1B2 FP inh 25
Cc1ccc(CSCCNC(=O)CCSc2ccccc2)cc1	PAFAH1B2 FP inh 41
COCCCN(C(=S)NC(=O)c1ccc(C(C)(C)C)cc1)c1c(N)n(Cc2ccccc2)c(=O)[nH]c1=O	PAFAH1B2 FP inh 27.4
CCOC(=O)C1=CN(Cc2cccc(F)c2)S(=O)(=O)NC1c1ccccc1 (centres undefined)	none (no result: PREPL inh)
ClC(/C=N/n1cnnc1)=C/c1ccccc1	none
CCOC(=O)C(NC(=O)C1C(C)N1S(=O)(=O)c1ccc(C)cc1)C(=O)OCC (centres undefined)	none
CCCCCCCc1nc2c(=O)n(C)c3ccccc3c2o1	pPAFAH inh 31
O=C(O)C(c1ccccc1)N1CCCCC1 (centres undefined)	none
CC12CN3CC(C)(CN(C1)C3c1ccc(F)cc1)C2 (centres undefined)	none
O=C(c1ccc(Cl)nc1)N1CCC(Cc2ccccc2)CC1	none
CN(C)CCCNC(=O)C[C@H]1C[C@H](C(=O)N2CCCCC2)[C@@]2(C)c3[nH]c4cc(CCC(=O)N(C)C)ccc4c3CCN2C1=O	none (no result: PREPL inh)
CN1C[C@@H]2[C@@H]3C(=O)N(C)C(=O)[C@@H]3[C@](C)(C1=O)N2C(=O)c1ccc(Cl)cc1	none (no result: Apaf1 inhib, PREPL inh, pPAFAH inh)
COC1=C(Nc2ccc(O)cc2)C(=O)c2ccccc2C1=O	none
COc1ccccc1NC(=O)c1ccc(NC(=O)COC(=O)C2CC2C)cc1 (centres undefined)	PAFAH2 inh 42.9, pPAFAH inh 33.9
Oc1c(Cl)cc(Cl)cc1C=Nc1ccccc1N1CCCC1	pPAFAH inh 30 (no result: PAFAH1B2 FP inh, PAFAH2 inh, PAFAH1B3 inh)
COc1ccc(CNC(=O)COC(=O)c2ccc3ncsc3c2)cc1OC	none
Cc1ccc(-n2cccc2C(=O)NS(=O)(=O)c2ccc(C)cc2)cc1	PAFAH1B2 FP inh 28
COc1cccc(N2CC(C(=O)Nc3ccc(F)cc3)CC2=O)c1 (centres undefined)	none
COc1ccc(NC(=O)c2cc3c(Cl)nc4ccccc4c3s2)cc1OC	pPAFAH inh 27.1
CN(C)c1ccnc(Oc2ccccc2)c1C#N	none (no result: Apaf1 inhib, PREPL inh, pPAFAH inh)
Cc1ccc(C)c(C(=O)N(Cc2nc(-c3ccc(Cl)cc3)no2)C(C)C)c1	pPAFAH inh 27.0
O=C(COC(=O)c1ccc([N+](=O)[O-])s1)NC(=O)NCc1ccccc1	PAFAH2 inh 40, PAFAH1B3 inh 30
O=C(CSc1nnc2ccc(-c3ccccn3)nn12)N1CCCC1	none (no result: Apaf1 inhib, PREPL inh, pPAFAH inh)
C#CCOCCOCCOCCNc1nc(N2CCN(C(=O)CCCCCCCCCCNC(=O)[C@H](CCCN=C(N)N)n3cc(C[C@@H](C)CC)nn3)CC2)nc(N2CCN(C(=O)CCCCCCCCCCNC(=O)[C@@H]([C@H](C)CC)n3cc(CCCCCN)nn3)CC2)n1	Apaf1 inhib 80.1, PREPL inh 59.8 (no result: PAFAH1B2 FP inh, PAFAH2 inh, PAFAH1B3 inh)
Cc1ccc2[nH]cc(CCNS(=O)(=O)c3ccc(F)cc3)c2c1	PAFAH1B2 FP inh 27 (no result: PREPL inh, pPAFAH inh)
Cc1ccc(NC(=O)c2cc(S(=O)(=O)N3CCCCC3)ccc2N2CCOCC2)cc1S(=O)(=O)N(C)C	PAFAH1B2 FP inh 27.1, PAFAH1B3 inh 25.5 (no result: Apaf1 inhib, PREPL inh, pPAFAH inh)
Cc1ccc(C)c(S(=O)(=O)N2CCN(C(=O)c3ccc(N4CCCC4)c([N+](=O)[O-])c3)CC2)c1	pPAFAH inh 25
COc1ccc(C(C(=O)NCCC(C)C)N(CCCO)C(=O)c2snc(C(N)=O)c2N)cc1OC (centres undefined)	none
N/C(=N\OC(=O)CCC1CCCC1)c1ccc(Cl)cc1	PAFAH1B2 FP inh 25.3
O=C(NCCSCc1ccc(Cl)cc1)c1cccs1	PAFAH1B2 FP inh 25
CCN(CC(=O)Nc1ccc(NC(C)=O)cc1)C(=O)c1cn(-c2ccccc2)nc1-c1cccs1	none (no result: PREPL inh, pPAFAH inh)
COc1ccc(C(=S)N2CCOCC2)cc1OS(=O)(=O)c1ccc(Br)cc1	PAFAH1B2 FP inh 34
CC(C)c1ccc(NS(=O)(=O)c2ccc3[nH]cc(C(=O)N4CCC(C(N)=O)CC4)c(=O)c3c2)cc1	pPAFAH inh 70
O=C(NCc1ccco1)c1c2c(nc3ccccc13)CCC2	pPAFAH inh 27
O=C(CN1C(=O)S/C(=C\c2ccc(Cl)cc2)C1=O)NNC(=O)c1ccccc1O	pPAFAH inh 29 (no result: Apaf1 inhib)
O=C1CSC(c2ccccc2O)N1Cc1ccccc1 (centres undefined)	PAFAH1B2 FP inh 25
O=C(NC1CC1)C1CCN(S(=O)(=O)c2cc([N+](=O)[O-])ccc2Cl)CC1	pPAFAH inh 32
CCOC(=O)C1CCN(C(=O)COC(=O)Cc2ccc(Cl)cc2)CC1	pPAFAH inh 30
Cc1ccc(SCCNC(=O)c2ccc([N+](=O)[O-])c(C)c2)cc1	PAFAH1B2 FP inh 28
CCOc1cc(/C=C2\SC(=Nc3ccc(CC)cc3)NC2=O)ccc1OCC(=O)O	none
COc1ccc(S(=O)(=O)N2CCN(c3nc(-c4cccnc4)nc4ccccc34)CC2)cc1	none
CCN1CCN(C(=O)CSc2nc3c(c(=O)n(C)c(=O)n3C)n2C)CC1	none
O=C(O)c1cc(NS(=O)(=O)c2ccc3ccccc3c2)ccc1O	PAFAH1B2 FP inh 48
CN(CC(=O)Nc1ccc(N2CCOCC2)cc1)C(=O)c1ccc(O)c(Cl)c1	none
Cc1ccc2c(c1)C=CC(C)N2C(=O)c1ccccc1 (centres undefined)	PAFAH1B2 FP inh 32
Cc1ccc(CCNS(=O)(=O)c2ccc(C)cc2)cc1	PAFAH1B2 FP inh 26
Cc1ccc(C(=O)O/N=C(\c2ccccc2)c2ccncc2)cc1	PREPL inh 88 (no result: PAFAH1B2 FP inh, PAFAH2 inh, PAFAH1B3 inh)
COc1ccccc1CNC(=O)COC(=O)CSc1ccc(F)cc1	none
CSc1ccc(CN(C)CC(=O)NC(C)c2ccccc2)cc1 (centres undefined)	none
CC(=O)N1CCc2cc(S(=O)(=O)CCC(=O)NCCc3ccc(Cl)cc3)ccc21	none
N#CCCN1CCCc2cc(N=Nc3ccc(C(F)(F)F)cc3)ccc21	none (no result: PAFAH1B2 FP inh, PAFAH2 inh, PAFAH1B3 inh)
CCNCC(=O)N1c2ccccc2CCc2ccc(NC(C)=O)cc21	none
CCCNc1c(NS(=O)(=O)c2ccc(C3CCCCC3)cc2)c(=O)oc2ccccc12	none
C[C@H](CO)N1C[C@H](C)[C@@H](CN(C)S(=O)(=O)c2ccccc2)Oc2c(NC(=O)Nc3ccc(C(F)(F)F)cc3)cccc2C1=O	PAFAH1B2 FP inh 26
C=C(C)CCOC(=O)C(CC(=O)O)NCc1ccco1 (centres undefined)	none
O=S(=O)(c1ccc(Br)cc1)N1CCN=C1SCc1cccnc1	PAFAH1B2 FP inh 25
COc1ccc(NS(=O)(=O)c2ccc3oc(Nc4ccc5c(c4)OCCO5)nc3c2)cc1	pPAFAH inh 26
COc1cccc(/C=C/C(=O)Nc2ccc3[nH]c(=O)[nH]c3c2)c1	none
O=C(OCC(=O)c1ccc[nH]1)c1ccc([N+](=O)[O-])cc1	none
CC(=O)Nc1ccc(NS(=O)(=O)c2ccc3c(c2)oc(=O)n3C)cc1	none
CCN(C(=O)CCS(=O)(=O)c1cccc2nonc12)c1ccc(F)cc1	none
